Data from ChEMBL document CHEMBL3286295, “Discovery of HDAC inhibitors with potent activity against multiple malaria parasite life cycle stages” (Eur J Med Chem, 2014).
Activity calls are given as the source filed them. The rule behind the calls is not given here.

Tests used:
Plasmodium falciparum [1] = assay: Antimalarial activity against asexual blood stage of Plasmodium falciparum 3D7 infected in human serum assessed as [3H]hypoxanthine incorporation incubated for 48 hrs prior to 3H]hypoxanthine addition measured after 24 hrs by liquid scintillation counting analysis; format: functional, organism-based; conditions: 3D7, Serum
Method in brief: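 Synchronous ring-stage parasites (0.25% parasitaemia, 2.5% haematocrit) in RPMI 1640 with 10% heat-inactivated human serum, exposed to serially diluted compound for 48 h at 37°C. [3H]-hypoxanthine (0.5 μCi/well) then added for a further 24 h and counted by liquid scintillation. Inhibition is relative to 0.5% DMSO controls. IC50 by log-linear interpolation, mean (±SD) of three independent experiments, each in triplicate wells.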

HepG2 = assay: Cytotoxicity against human HepG2 cells after 48 hrs; format: ADME, cell-based; conditions: HepG2, 48 h
[2] = Selectivity index, ratio of IC50 for human HepG2 cells to IC50 for asexual blood stage of Plasmodium falciparum 3D7
[3] = tested on: Plasmodium falciparum 3D7; assay: Inhibition of HDAC in Plasmodium falciparum 3D7 trophozoites assessed as histone H4 hyperacetylation level at 500 nM after 3 hrs by Western blotting analysis relative to control
Method in brief: (§1)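 Synchronous trophozoite-stage 3D7 parasites incubated 3 h with 500 nM compound or 0.05% DMSO vehicle. Vehicle samples taken at 0 and 3 h. Saponin lysis and PBS washing, then 15% SDS-PAGE and immunoblotting. Anti-RAP2 monoclonal used as loading control; infrared fluorescent secondary detection.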

Plasmodium falciparum [4] = assay: Inhibition of histone deacetylase in Plasmodium falciparum nuclear lysates at 1 uM by fluorescence assay
Method in brief: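 Nuclear protein lysates prepared from trophozoite-stage P. falciparum with a nuclear extraction kit, tested at 1 μM compound in a fluorometric HDAC assay kit. Percent inhibition vs controls, mean (±SD) of two independent assays, each in duplicate.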

Plasmodium falciparum [5] = assay: Inhibition of Plasmodium falciparum recombinant histone deacetylase1 using HDAC substrate 3 as substrate at 1 uM by fluorescence assay
Method in brief: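 Recombinant PfHDAC1 tested at 1 μM compound in a fluorometric HDAC assay kit with Fluorogenic HDAC substrate 3. Percent inhibition vs controls, mean (±SD) of two independent assays, each in duplicate.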

Plasmodium berghei = assay: Antimalarial activity against exo-erythrocytic form of Plasmodium berghei infected in human HepG2 cells after 48 hrs; format: functional, organism-based; conditions: HepG2, 48 h
Method in brief: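 HepG2-A16-CD81EGFP cells seeded 20–26 h before infection and given compound 18 h before infection (0.5% final DMSO). Infected with 1×10^3 luciferase-expressing P. berghei sporozoites per well, spun 3 min at 330xg, 37°C, then incubated 48 h at 37°C in 5% CO2. Read by luminescence. IC50 by four-parameter variable-slope nonlinear regression.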

[6] = Selectivity index, ratio of IC50 for human HepG2 cells to IC50 for exo-erythrocytic form of Plasmodium berghei
Plasmodium falciparum [7] = assay: Antimalarial activity against late stage gametocyte stage of Plasmodium falciparum NF54 after 72 hrs; format: functional, organism-based; conditions: NF54, 72 h
Method in brief: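 Stage IV gametocytes of NF54-pfs16-GFP, magnetically isolated day 8 post induction, 33,000 per well. Incubated 72 h with compound under 5% CO2/5% O2/80% N2, then overnight with Mitotracker Red CM-H2XRos (0.07 ug/ml). IC50 by sigmoidal variable-slope fit, mean ±SD, two experiments in duplicate.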

[8] = Selectivity index, ratio of IC50 for human HepG2 cells to IC50 for late stage gametocyte stage of Plasmodium falciparum NF54; format: toxicity, cell-based; conditions: read-out: Ratio IC50
[9] = tested on: Plasmodium falciparum 3D7; assay: Inhibition of HDAC in Plasmodium falciparum 3D7 trophozoites assessed as histone H3 hyperacetylation level at 500 nM after 3 hrs by Western blotting analysis relative to control; method in brief: as §1
[10] = Cytotoxicity against erythrocytes (unknown origin); format: cell-based; conditions: Erythrocyte

Compound	IC50 (Plasmodium falciparum [1])	IC50 (HepG2)	selectivity ratio [2]	inhibition [3]	inhibition (Plasmodium falciparum [4])	inhibition (Plasmodium falciparum [5])	IC50 (Plasmodium berghei)	selectivity ratio [6]	IC50 (Plasmodium falciparum [7])	selectivity ratio [8]	inhibition [9]	IC50 [10]
Cc1cc(C)cc(C(=O)NOCCCCCC(=O)NO)c1	0.1 µM	1.26 µM	13	Active	58.6%	73.8%	0.16 µM	8	0.33 µM	4	Active	–
CC(C)c1ccc(C(=O)NOCCCCCC(=O)NO)cc1	0.12 µM	8.76 µM	73	Active	72.9%	67.2%	1.34 µM	7	–	–	Active	–
O=C(CCCCCONC(=O)c1ccccc1F)NO	0.73 µM	9.1 µM	12	–	–	–	1.25 µM	7	> 120 µM	–	–	–
O=C(/C=C/c1ccccc1)N[C@@H](CCCCCC(=O)NO)C(=O)Nc1cccc2cccnc12	–	–	–	–	–	–	–	–	–	–	–	1.24 µM
CCCCc1ccc(C(=O)NOCCCCCC(=O)NO)cc1	0.26 µM	10.8 µM	41	–	–	–	1.79 µM	6	5.3 µM	–	–	–
CCCOc1ccccc1C(=O)NOCCCCCC(=O)NO	0.24 µM	8.12 µM	34	–	–	–	0.48 µM	17	–	–	–	–
O=C(CCCCCCC(=O)Nc1ccccc1)NO [VORINOSTAT]	–	–	–	–	–	–	–	–	–	–	–	> 2.2 µM
CC(/C=C/C(=O)NO)=C\[C@@H](C)C(=O)c1ccc(N(C)C)cc1 [TRICHOSTATIN]	–	–	–	Active	78.1%	93.3%	–	–	–	–	Active	0.2 µM
Cc1cccc(C(=O)NOCCCCCC(=O)NO)c1	0.19 µM	4.69 µM	25	Active	73.9%	75.5%	0.66 µM	7	0.43 µM	11	Active	–
CCCOc1cccc(C(=O)NOCCCCCC(=O)NO)c1	0.24 µM	7.04 µM	29	–	–	–	0.45 µM	16	–	–	–	–
Cc1ccc(C(=O)NOCCCCCC(=O)NO)cc1	0.22 µM	12.1 µM	55	–	–	–	1.14 µM	11	–	–	–	–
COc1ccc2nc3cc(Cl)ccc3c(Nc3cc(CN4CCCC4)c(O)c(CN4CCCC4)c3)c2n1 [PYRONARIDINE]	–	–	–	–	–	–	–	–	2.7 µM	–	–	–
CC(C)(C)c1ccc(C(=O)NOCCCCCC(=O)NO)cc1	0.09 µM	12.5 µM	139	Active	48.3%	68.6%	1.87 µM	7	> 120 µM	–	Active	–
CC(C)Oc1ccc(C(=O)NOCCCCCC(=O)NO)cc1	0.15 µM	9.76 µM	65	Active	9.3%	62.4%	1.36 µM	7	–	–	Active	–
CCCCOc1ccc(C(=O)NOCCCCCC(=O)NO)cc1	0.17 µM	> 50 µM	> 294	Active	50.3%	72.1%	2.14 µM	> 23	–	–	Active	–
CCN(CC)CCCC(C)Nc1ccnc2cc(Cl)ccc12 (configuration not stated) [CHLOROQUINE]	–	> 10 µM	–	–	–	–	> 10 µM	–	–	–	–	–
O=C(CCCCCONC(=O)c1ccc(-c2ccccc2)cc1)NO	0.16 µM	10.2 µM	64	Active	89.3%	64.2%	1.83 µM	6	0.5 µM	20	Active	–
O=C(CCCCCONC(=O)c1ccco1)NO	0.62 µM	8.03 µM	13	–	–	–	1.13 µM	7	1 µM	–	–	–
CCCCCOc1ccc(C(=O)NOCCCCCC(=O)NO)cc1	0.21 µM	> 50 µM	> 238	–	–	–	5.14 µM	> 10	–	–	–	–
CCCCCCOc1ccc(C(=O)NOCCCCCC(=O)NO)cc1	0.35 µM	> 50 µM	> 143	–	–	–	7.91 µM	> 6	–	–	–	–
CCOc1ccc(C(=O)NOCCCCCC(=O)NO)cc1	0.23 µM	7.68 µM	33	–	–	–	1.37 µM	6	–	–	–	–
O=C1C(O)=C([C@H]2CC[C@H](c3ccc(Cl)cc3)CC2)C(=O)c2ccccc21 [ATOVAQUONE]	–	–	–	–	–	–	0.00016 µM	> 64100	–	–	–	–
O=C(CCCCCONC(=O)c1ccc(C(F)(F)F)cc1)NO	0.26 µM	13 µM	50	–	–	–	1.9 µM	7	–	–	–	–
Cc1ccc(C(=O)NOCCCCCC(=O)NO)cc1C	0.12 µM	3.24 µM	27	Active	93.3%	82.6%	0.31 µM	10	0.25 µM	13	Active	–
Cc1ccccc1C(=O)NOCCCCCC(=O)NO	1.12 µM	12.7 µM	11	–	–	–	2.54 µM	5	–	–	–	–
O=C(CCCCCONC(=O)c1ccc(F)cc1)NO	0.58 µM	10.3 µM	18	–	–	–	2.31 µM	4	2 µM	–	–	–
CCCOc1ccc(C(=O)NOCCCCCC(=O)NO)cc1	0.21 µM	16.9 µM	80	–	–	–	5.29 µM	3	–	–	–	–
